The target of experiment [1] is T1, Vitamin D3 receptor (Rattus norvegicus) (UniProt P13053).
T1 sequence (whole entry): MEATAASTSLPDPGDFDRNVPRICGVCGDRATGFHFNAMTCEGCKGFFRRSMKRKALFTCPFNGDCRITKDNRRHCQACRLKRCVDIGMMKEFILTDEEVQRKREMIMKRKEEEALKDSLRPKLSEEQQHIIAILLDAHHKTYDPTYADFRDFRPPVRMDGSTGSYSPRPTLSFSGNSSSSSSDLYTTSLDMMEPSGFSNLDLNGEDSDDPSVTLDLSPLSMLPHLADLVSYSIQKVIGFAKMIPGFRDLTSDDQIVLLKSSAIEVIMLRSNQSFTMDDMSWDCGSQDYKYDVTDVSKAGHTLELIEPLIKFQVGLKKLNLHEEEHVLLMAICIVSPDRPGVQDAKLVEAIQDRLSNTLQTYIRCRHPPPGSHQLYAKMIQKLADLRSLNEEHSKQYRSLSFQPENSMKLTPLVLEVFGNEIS
Briefly: Ratio of 1alpha,25-dihydroxyvitamin D3 ED50 to compound ED50 for VDR-mediated 24-hydroxylase gene expression in rat ROS 17/2.8 cells after 16 hrs by luciferase reprter assay. It counts as cell-based. A digest of the protocol:
(§1)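 Rat osteosarcoma cells stably transfected with a 24-hydroxylase gene reporter plasmid; luciferase activity read across a dose range. ED50 is the concentration raising luciferase activity by 50%, taken from dose–response curves. Ratio line reports 1α,25-(OH)2D3 ED50 divided by analogue ED50.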

Experiment [2] addresses T1, Vitamin D3 receptor (Rattus norvegicus). Nature of the experiment: Ratio of 1alpha,25-dihydroxyvitamin D3 Ki to compound Ki for full length recombinant rat vitamin D receptor by scintillation counting analysis. The method, boiled down:
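Competitive binding against radiolabeled 1α,25-(OH)2D3 at 1 nM, with Kd of 0.2 nM used in Ki derivation from dose–response curves. Duplicate runs on two separate occasions. Reported as the average ratio of 1α,25-(OH)2D3 Ki to analogue Ki.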

Experiment [3] concerns HL-60. Nature of the experiment: Ratio of 1alpha,25-dihydroxyvitamin D3 ED50 to compound ED50 for induction of human HL60 promyelocytes differentiation to monocytes after 4 days by NBT reduction assay. It counts as functional. A digest of the protocol:
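HL-60 promyelocyte-to-monocyte differentiation scored as percentage of cells reducing nitro blue tetrazolium. Run in duplicate, repeated twice. ED50, the concentration giving 50% maturation, taken from dose–response curves; expressed as the average ratio of 1α,25-(OH)2D3 ED50 to analogue ED50.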

The subject of experiment [4] is Rattus norvegicus. Briefly: Effect on bone calcium mobilization in weanling Sprague-Dawley rat assessed as serum calcium level at 2340 pmol/day administered as 4 consecutive daily doses measured 24 hrs after last dose relative to control. It counts as functional. A digest of the protocol:
(§2)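 Rats switched to a 0.47% Ca diet for 1 week, then 0.02% Ca diet for 2 weeks. Dosing started in the final week on the 0.02% Ca diet: four consecutive intraperitoneal doses about 24 h apart. Blood taken from the severed neck 24 h after the last dose. Serum calcium measured as the index of bone calcium mobilization.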

For experiment [5], the system named is Rattus norvegicus. Briefly: Effect on intestinal calcium transport in weanling Sprague-Dawley rat assessed as increase in ratio of serosal to mucosal calcium level at 87 pmol/day administered as 4 consecutive daily doses measured 24 hrs after last dose relative to control. It counts as functional. The method, boiled down: (§3)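 Same rats, on 0.47% Ca diet for 1 week, then 0.02% Ca for 2 weeks. Four intraperitoneal doses about 24 h apart were given during the last week. 24 h after the final dose, the first 10 cm of intestine was taken for calcium transport measurement by the everted gut sac method.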

In experiment [6] the test system is Rattus norvegicus. Nature of the experiment: Effect on bone calcium mobilization in weanling Sprague-Dawley rat assessed as serum calcium level at 32 pmol/day administered as 4 consecutive daily doses measured 24 hrs after last dose relative to control. It counts as functional. The method, boiled down:
as §2

Experiment [7] concerns Rattus norvegicus. Briefly: Effect on bone calcium mobilization in weanling Sprague-Dawley rat assessed as serum calcium level at 87 pmol/day administered as 4 consecutive daily doses measured 24 hrs after last dose relative to control. It counts as functional. A digest of the protocol:
as §2

The subject of experiment [8] is Rattus norvegicus. Briefly: Effect on intestinal calcium transport in weanling Sprague-Dawley rat assessed as increase in ratio of serosal to mucosal calcium level at 2340 pmol/day administered as 4 consecutive daily doses measured 24 hrs after last dose relative to control. It counts as functional. The method, boiled down:
as §3

Experiment [9] has as its system Rattus norvegicus. Briefly: Effect on bone calcium mobilization in weanling Sprague-Dawley rat assessed as serum calcium level at 7020 pmol/day administered as 4 consecutive daily doses measured 24 hrs after last dose relative to control. It counts as functional. The method, boiled down:
as §2

The subject of experiment [10] is Rattus norvegicus. Briefly: Effect on intestinal calcium transport in weanling Sprague-Dawley rat assessed as increase in ratio of serosal to mucosal calcium level at 32 pmol/day administered as 4 consecutive daily doses measured 24 hrs after last dose relative to control. It counts as functional. The method, boiled down: as §3
The test system of experiment [11] is Rattus norvegicus. Briefly: Effect on intestinal calcium transport in weanling Sprague-Dawley rat assessed as increase in ratio of serosal to mucosal calcium level at 7020 pmol/day administered as 4 consecutive daily doses measured 24 hrs after last dose relative to control. It counts as functional. A digest of the protocol: as §3
Experiment [12] deals with Rattus norvegicus. Nature of the experiment: Effect on intestinal calcium transport in weanling Sprague-Dawley rat assessed as increase in ratio of serosal to mucosal calcium level at 780 pmol/day administered as 4 consecutive daily doses measured 24 hrs after last dose relative to control. It counts as functional. The method, boiled down:
as §3

Experiment [13] deals with Rattus norvegicus. Briefly: Effect on bone calcium mobilization in weanling Sprague-Dawley rat assessed as serum calcium level at 780 pmol/day administered as 4 consecutive daily doses measured 24 hrs after last dose relative to control. It counts as functional. The method, boiled down:
as §2

For experiment [14], the target named is T1, Vitamin D3 receptor (Rattus norvegicus). Briefly: Induction of VDR transcriptional activity assessed as activation of 24-hydroxylase gene expression in rat ROS 17/2.8 cells after 16 hrs by luciferase reprter assay. It counts as cell-based. The method, boiled down:
as §1

Experiment [15] has as its system Rattus norvegicus. Nature of the experiment: Effect on bone calcium mobilization in weanling Sprague-Dawley rat assessed as serum calcium level at 260 pmol/day administered as 4 consecutive daily doses measured 24 hrs after last dose relative to control. It counts as functional. The method, boiled down: as §2
Experiment [16] has as its system Rattus norvegicus. Briefly: Effect on intestinal calcium transport in weanling Sprague-Dawley rat assessed as increase in ratio of serosal to mucosal calcium level at 260 pmol/day administered as 4 consecutive daily doses measured 24 hrs after last dose relative to control. It counts as functional. The method, boiled down:
as §3

For experiment [17], the system named is Rattus norvegicus. Briefly: Effect on bone calcium mobilization in weanling Sprague-Dawley rat assessed as serum calcium level at 16 pmol/day administered as 4 consecutive daily doses measured 24 hrs after last dose relative to control. It counts as functional. A digest of the protocol:
as §2

Experiment [18] relates to Rattus norvegicus. Nature of the experiment: Effect on intestinal calcium transport in weanling Sprague-Dawley rat assessed as increase in ratio of serosal to mucosal calcium level at 16 pmol/day administered as 4 consecutive daily doses measured 24 hrs after last dose relative to control. It counts as functional. The method, boiled down: as §3

Each structure is given as a SMILES string. Active and inactive are the calls of the source. No cut-off for these calls is given here.

Consider `C=C1[C@H](O)CC(=C/C=C2\CCC[C@]3(C)[C@@H]([C@@H](C)CCCC(C)(C)O)CC[C@@H]23)C[C@H]1O` [DP001], for which the figures for the Ratio ED50 in experiment [1] and in experiment [3] were 29 and 25, respectively. Besides, the Ratio Ki in [2] was found to be 1.
As to `C=C1/C(=C/C=C2\CCC[C@]3(C)[C@@H]([C@H](C)CCCC(C)(C)O)CC[C@@H]23)C[C@@H](O)C(=C)[C@@H]1O`, the Activity in experiment [4] is 2.2 mg/dL; in experiment [6], 0.3 mg/dL; in experiment [7], 0.5 mg/dL; in [9] it was 2.2 mg/dL; in experiment [13], 1.3 mg/dL. Also, the Ratio amounted to 2.1 in [5]; 3 in experiment [8]; 2.3 in experiment [10]; 3.2 in experiment [11]; 1.2 in experiment [12]. For the same compound, the results for the Ratio ED50 in experiment [1] and in experiment [3] were 1 and 0.4, respectively. The Ratio Ki in experiment [2] stood at 2.5.
Turning to `C=C1/C(=C\C=C2/CCC[C@]3(C)[C@@H]([C@H](C)CCCC(C)(C)O)CC[C@@H]23)C[C@@H](O)C(=C)[C@@H]1O`, the Ratio in experiment [5] was 5.1; in experiment [10], 2.4; in [11] it was 9.2; in experiment [12], 5.2. In addition, the Activity in experiment [6] was determined as 1.4 mg/dL; in [7], 2.2 mg/dL; in experiment [9], 7.3 mg/dL; in experiment [13], 5 mg/dL. The results for the Ratio ED50 in experiment [1] and in experiment [3] were 1 and 0.7, respectively. The Ratio Ki in experiment [2] amounted to 1.4.
As for `C=C1/C(=C/C=C2\CCC[C@]3(C)[C@@H]([C@@H](C)CCCC(C)(C)O)CC[C@@H]23)C[C@@H](O)C(=C)[C@@H]1O`, the result in experiment [14] was Active. The Ratio in experiment [5] is reported as 2.9; in [16] it was 2.6; in experiment [10] it was 0.9; in experiment [12], 4.5. Also, the Activity is 0 mg/dL in experiment [6], 0.6 mg/dL in experiment [7], 1.2 mg/dL in experiment [15] and 4 mg/dL in [13]. Further, the Ratio ED50 in experiment [1] turned out to be 5; in experiment [3] it was 20. In experiment [2], the Ratio Ki was found to be 1.1.
For `C=C1/C(=C\C=C2/CCC[C@]3(C)[C@@H]([C@H](C)CCCC(C)C)CC[C@@H]23)C[C@@H](O)C(=C)[C@@H]1O`, the Activity entry in experiment [14] was “Dose-dependent effect”; in [7], 0.9 mg/dL; in [9] it was 6 mg/dL; in experiment [13], 3.8 mg/dL. The Ratio in experiment [5] came out at 4.6; in [11] it was 6; in experiment [12], 5.8. The Ratio ED50 in [1] and in experiment [3] was 0.07 throughout. The Ratio Ki in experiment [2] came to 0.01.
For `C=C1/C(=C\C=C2/CCC[C@]3(C)[C@@H]([C@@H](C)CCCC(C)C)CC[C@@H]23)C[C@@H](O)C(=C)[C@@H]1O`, the Activity entry in experiment [14] was “Dose-dependent effect”; in [7], 0.4 mg/dL; in experiment [9], 4.8 mg/dL; in experiment [13] it was 3.3 mg/dL. For the same compound, the Ratio ED50 turned out to be 0.07 in experiment [1] and 0.7 in experiment [3]. Besides, the Ratio Ki in experiment [2] was determined as 0.01.
In the case of `C=C1/C(=C\C=C2/CCC[C@]3(C)[C@@H]([C@H](C)CCCC(C)(C)O)CC[C@@H]23)C[C@@H](O)C[C@@H]1O` [CALCITRIOL], in [14], the result was Active. Besides, the Ratio in [5] is on record as 3.1; in experiment [12] it was 1.9. Moreover, the Activity in experiment [7] was 0.3 mg/dL; in experiment [13], 2.1 mg/dL.
As to `C=C1/C(=C\C=C2/CCC[C@]3(C)[C@@H]([C@@H](C)CCCC(C)(C)O)CC[C@@H]23)C[C@@H](O)C(=C)[C@@H]1O`, in experiment [14], the outcome was Active. Besides, the Activity was 0.7 mg/dL in experiment [17]; 1.1 mg/dL in experiment [6]; 2.8 mg/dL in experiment [7]; 3.4 mg/dL in experiment [15]; 6 mg/dL in experiment [9]; 5.9 mg/dL in experiment [13]. For the same compound, the Ratio in [5] amounted to 5.4; in experiment [18] it was 3; in [16] it was 5; in experiment [10], 5; in [11], 7.3; in experiment [12] it was 9.3. The Ratio ED50 in [1] was found to be 10; in experiment [3] it was 29. The Ratio Ki in [2] came to 1.1.
